14 compounds from ChEMBL document CHEMBL2429791, “Preparation of asymmetric urea derivatives that target prostate-specific membrane antigen for SPECT imaging” (J Med Chem, 2013) can be followed below.

Structures are written as SMILES.

For data set [1], the target named is T1, Glutamate carboxypeptidase 2 (Homo sapiens, UniProt Q04609). As to the kind of experiment: Displacement of [125I]-DCIT from PSMA in human LNCaP cells after 1 hr by gamma counting. (Loss of bound radioactivity is the signal in a displacement assay; it reports binding, not function.)
Data set [2] deals with LNCaP. As to the kind of experiment: Biodistribution in LNCAP cells in C.B.-17/Icr […] Jcl mouse xenografted with human LNCAP and PC3 cells after 30 to 60 mins. It counts as ADME, organism-based. As to conditions: in vivo; call rule not given here. In general terms: In xenograft studies the graft and the host belong to different species.
The test system of data set [3] is Intestine. The data set is described as follows: Biodistribution in intestine of C.B.-17/Icr […] Jcl mouse xenografted with human LNCAP and PC3 cells after 30 to 60 mins. It counts as ADME, organism-based. As to conditions: in vivo.
For data set [4], the system named is Liver (Mus musculus). As to the kind of experiment: Biodistribution in liver of C.B.-17/Icr […] Jcl mouse xenografted with human LNCAP and PC3 cells after 30 to 60 mins. As to conditions: in vivo.
Data set [5] deals with PC-3. As to the kind of experiment: Biodistribution in PC3 cells in C.B.-17/Icr +/+ Jcl mouse xenografted with human LNCAP and PC3 cells at 25.9 MBq, iv after 30 mins by SPECT/CT analysis in presence of 2-PMPA. As to conditions: in vivo, 0.5 h. Type of data set: ADME, organism-based. Summed up: (§1)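 Anaesthetised (2.5% isoflurane) LNCaP/PC-3 tumour-bearing mice (20–25 g), kept on a heating pad, given ¹²³I tracer (25.9 MBq in 0.10 mL saline) iv by tail vein, with or without 50 mg/kg 2-PMPA. Pinhole SPECT acquired over 30–64 min (159 keV ±10% window, 32 projections × 60 s, 360°), then CT; images reconstructed by 3D OSEM.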

Data set [6] has as its system LNCaP. As to the kind of experiment: Biodistribution in LNCAP cells in C.B.-17/Icr +/+ Jcl mouse xenografted with human LNCAP and PC3 cells at 25.9 MBq, iv after 30 mins by SPECT/CT analysis. Type of data set: ADME, organism-based. Particulars: in vivo, 0.5 h. Summed up:
as §1

For data set [7], the system named is LNCaP. The data set is described as follows: Biodistribution in LNCAP cells in C.B.-17/Icr +/+ Jcl mouse xenografted with human LNCAP and PC3 cells at 25.9 MBq, iv after 30 mins by SPECT/CT analysis in presence of 2-PMPA. It counts as ADME, organism-based. As to conditions: in vivo, 0.5 h. Summed up: as §1
Data set [8] has as its target T1, Glutamate carboxypeptidase 2. As to the kind of experiment: Binding affinity to PSMA in human LNCaP cells after 1 hr by gamma counting. Type of data set: cell-based. In a few lines:
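LNCaP cells plated at 4 × 10⁵ cells/well and grown 48 h (37 °C/5% CO₂), then washed with RPMI 1640 containing 0.5% BSA. Saturation binding used ¹²⁵I-labelled ligand (specific activity 81.4 kBq/nmol), 1 h at 37 °C; nonspecific binding measured with 100 µM non-radioactive iodinated compound. Cells washed, lysed in 0.2 N NaOH, gamma-counted; Kd from Scatchard plots.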

In data set [9] the test system is LNCaP. As to the kind of experiment: Biodistribution in LNCAP cells in C.B.-17/Icr +/+ Jcl mouse xenografted with human LNCAP and PC3 cells after 2 mins to 3 hrs. It counts as ADME, organism-based. Particulars: in vivo. Summed up:
(§2)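 ¹²⁵I-labelled tracer given iv by tail vein to mice (22–24 g) bearing LNCaP (left shoulder) and PC-3 (right shoulder) xenografts of about 5–10 mm, grown from 1–5 × 10⁶ cells in 1:1 Matrigel. n=4 per time point; decapitated at 2 min, 30 min, 1, 3, 6 h. Tissues weighed and counted; uptake as %ID/g, mean ± SD.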

Data set [10] concerns Kidney. The data set is described as follows: Drug excretion in C.B.-17/Icr […] Jcl mouse kidney xenografted with human LNCAP and PC3 cells. It counts as ADME, tissue-based. Particulars: in vivo.
A short description of data set [11]: Distribution coefficient, log D of the compound. It counts as physicochemical. As to conditions: octanol/water.
Data set [12] deals with Liver. As to the kind of experiment: Drug excretion in C.B.-17/Icr […] Jcl mouse liver xenografted with human LNCAP and PC3 cells. Type of data set: ADME, tissue-based. Particulars: in vivo.
The test system of data set [13] is Blood. The data set is described as follows: Biodistribution in blood of C.B.-17/Icr […] Jcl mouse xenografted with human LNCAP and PC3 cells after 30 mins. Type of data set: ADME, organism-based. As to conditions: in vivo, 0.5 h.
Data set [14] concerns Kidney. As to the kind of experiment: Biodistribution in kidney of C.B.-17/Icr […] Jcl mouse xenografted with human LNCAP and PC3 cells after 2 mins to 3 hrs. It counts as ADME, organism-based. Particulars: in vivo. Summed up: as §2

T1 sequence (Q04609 whole entry): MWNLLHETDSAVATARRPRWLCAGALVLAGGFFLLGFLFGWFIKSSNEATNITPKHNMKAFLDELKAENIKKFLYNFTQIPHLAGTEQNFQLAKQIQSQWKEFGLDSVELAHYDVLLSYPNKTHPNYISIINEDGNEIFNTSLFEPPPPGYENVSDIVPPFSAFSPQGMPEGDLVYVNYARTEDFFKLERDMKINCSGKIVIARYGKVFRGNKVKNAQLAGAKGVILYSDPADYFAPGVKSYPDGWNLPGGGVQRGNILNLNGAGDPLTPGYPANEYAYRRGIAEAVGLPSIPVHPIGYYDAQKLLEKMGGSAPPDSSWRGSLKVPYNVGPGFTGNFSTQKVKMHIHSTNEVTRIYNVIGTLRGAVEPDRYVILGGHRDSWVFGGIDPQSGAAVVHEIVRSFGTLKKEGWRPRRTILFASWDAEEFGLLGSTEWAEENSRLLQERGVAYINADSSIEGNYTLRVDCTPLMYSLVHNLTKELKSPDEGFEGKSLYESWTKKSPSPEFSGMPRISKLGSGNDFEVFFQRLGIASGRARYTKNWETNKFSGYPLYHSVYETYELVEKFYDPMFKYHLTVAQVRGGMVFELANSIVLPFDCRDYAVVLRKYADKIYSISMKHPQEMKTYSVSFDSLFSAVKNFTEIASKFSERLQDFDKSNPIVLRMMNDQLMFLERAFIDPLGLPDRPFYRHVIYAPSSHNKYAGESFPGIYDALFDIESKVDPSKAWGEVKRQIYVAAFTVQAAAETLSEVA

Turning to `O=C(O)CC[C@H](NC(=O)N[C@@H](CS)C(=O)O)C(=O)O`, the affinity in data set [1], expressed as Ki, was 376 nM. Consider `O=C(O)CC[C@H](NC(=O)N[C@@H](CSC1CC(=O)N(CCCCCNC(=O)CNC(=O)c2cccc([125I])c2)C1=O)C(=O)O)C(=O)O` (some centres undefined), for which the Drug uptake entry in [2], in [3] and in data set [4] was “Active” each time.

`O=C(O)CC[C@H](NC(=O)N[C@@H](CSC1CC(=O)N(CCCC[C@H](NC(=O)CNC(=O)c2cccc([123I])c2)C(=O)O)C1=O)C(=O)O)C(=O)O` (some centres undefined): the values for the Drug uptake entry in data set [5], in data set [6] and in [7] were “Not Active”, “Active” and “Not Active”, respectively. In turn, `O=C(O)CC[C@H](NC(=O)N[C@@H](CSC1CC(=O)N(CCCC[C@H](NC(=O)c2cccc(I)c2)C(=O)O)C1=O)C(=O)O)C(=O)O` (some centres undefined) yielded an inhibitory constant (Ki) in data set [1] of 2.79 nM. Same read-out and setting: to `CN1C(=O)CC(SC[C@H](NC(=O)N[C@@H](CCC(=O)O)C(=O)O)C(=O)O)C1=O` (some centres undefined) belongs 62.1 nM; to `CNCC(=O)N[C@@H](CCCCN1C(=O)CC(SC[C@H](NC(=O)N[C@@H](CCC(=O)O)C(=O)O)C(=O)O)C1=O)C(=O)O` (some centres undefined), 94.8 nM. In data set [8], `O=C(O)CC[C@H](NC(=O)N[C@@H](Cc1ccc(O)c([125I])c1)C(=O)O)C(=O)O` had a Kd of 143 nM.

On to `O=C(O)CC[C@H](NC(=O)N[C@@H](CCCCNCc1ccc([125I])cc1)C(=O)O)C(=O)O`, for which the Drug uptake entry in [9], in [13] and in data set [14] was “Active” throughout. In addition, the Drug excretion entry in [10] is “Active”; in [12], “Not Active”. Further, in data set [11], the logD is -2.91. Binding in [8] was characterised by a dissociation constant (Kd) of 20.4 nM.

On to `O=C(O)CC[C@H](NC(=O)N[C@@H](CSC1CC(=O)N(CCCC[C@H](NC(=O)CNC(=O)c2cccc(I)c2)C(=O)O)C1=O)C(=O)O)C(=O)O` (some centres undefined), for which the inhibition constant (Ki) in data set [1] came to 4.97 nM. Still for that read-out and setting: to `O=C(O)CC[C@H](NC(=O)N[C@@H](CSC1CC(=O)N(CCCC[C@H](NC(=O)CNC(=O)c2ccccc2)C(=O)O)C1=O)C(=O)O)C(=O)O` (some centres undefined) belongs 8.06 nM; to `O=C(O)CC[C@H](NC(=O)N[C@@H](CSC1CC(=O)N(CCCCCNC(=O)CNC(=O)c2cccc(I)c2)C1=O)C(=O)O)C(=O)O` (some centres undefined), 7.91 nM; to `O=C(O)CC[C@H](NC(=O)N[C@@H](CSC1CC(=O)N(CCCC[C@H](NC(=O)CCNC(=O)c2cccc(I)c2)C(=O)O)C1=O)C(=O)O)C(=O)O` (some centres undefined), 6.26 nM.

As for `O=C(O)CC[C@H](NC(=O)N[C@@H](CSC1CC(=O)N(CCCC[C@H](NC(=O)CCCNC(=O)c2cccc(I)c2)C(=O)O)C1=O)C(=O)O)C(=O)O` (some centres undefined), the inhibitory constant (Ki) in [1] came out at 2.95 nM. Against the preceding compound, the Ki is about 2.1-fold lower. On the same count and under the same terms, for `O=C(O)CC[C@H](NC(=O)N[C@@H](CSC1CC(=O)N(CCCC[C@H](NC(=O)CCCCNC(=O)c2cccc(I)c2)C(=O)O)C1=O)C(=O)O)C(=O)O` (some centres undefined) the value was 2.14 nM.

As a reminder, the Ki is the equilibrium dissociation constant of an inhibitor or competing ligand from its target. The term Kd denotes the concentration at which binding is half-saturated. The logD is lipophilicity at a set pH, counting ionised and neutral species. High values mean a more lipophilic compound, low ones a more hydrophilic compound.
